This passage reports GFP response vs DMSO, GFP response relative to DMSO and GFP response, % of DMSO results from PubChem BioAssay.

Test [1] is described as follows: hit retest on RPL19A-GFP reporter strain – cell-based, S. cerevisiae, flow cytometry, cherry picks, mother/daughter gates, confirmation (AID 2270;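 active = GFP response below 50% of the DMSO control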). As to conditions: 3 h, at 10 µM, stronger effect = lower value, 100 = same GFP as DMSO wells.
Test [2] can be described thus: yeast TOR pathway reporter LAP4-GFP change – cell-based, cherry picks, flow cytometry, mother/daughter gates, confirmation (AID 2271;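 active = GFP response above 150% of the DMSO control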;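 note: ratio of sample to DMSO plate mean so 100% equals DMSO level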). The note with it: S. cerevisiae LAP4-GFP strain, 3 h, at 10 µM, stronger effect = higher value, 100 means same as DMSO control. A digest of the protocol:
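material = Alexa 633-stained baker's yeast GFP-fusion strain | amount = 0.2 OD600 cells | schedule = 30 °C, 3 h compound incubation, rotating | signal = GFP by flow cytometry | measure = per-gate (all, mother, daughter) GFP response vs DMSO | controls = positive rapamycin (400 ng/mL), negative DMSO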

The nature of test [3]: TOR pathway reporter MEP2-GFP, retest of hits – S. cerevisiae, flow cytometry GFP, cherry picks, confirmation (AID 2272;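 active = GFP response above 150% of the DMSO control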;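 note: ratio of well signal to plate DMSO mean so 100% equals DMSO level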). As to conditions: S. cerevisiae MEP2-GFP strain, 3 h, at 10 µM, stronger effect = higher value.
Test [4] can be described thus: yeast AGP1-GFP fluorescence change, single-dose – cell-based, flow cytometry, S. cerevisiae, cherry picks, confirmation (AID 2273).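 Note: median GFP channel fluorescence over the whole cell population gate.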 The note with it: S. cerevisiae AGP1-GFP strain, 3 h, at 10 µM.
The nature of test [5]: TOR pathway CIT2 reporter hit retest – S. cerevisiae, GFP fusion, cherry picks, mother/daughter gates, confirmation (AID 2274). The note with it: S. cerevisiae CIT2-GFP strain, flow cytometry, 3 h, at 10 µM, stronger effect = higher value.
Where [6] appears, read: measured here: daughter cell gate.
[7] abbreviates: measured here: mother cell gate.
[8] abbreviates: measured here: daughter cell gate response.
Where [9] appears, read: measured here: mother cell gate response.

Each structure is given as a SMILES string. Activity calls are given as the source filed them.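 Rule for the calls, unless noted: active = GFP response above 150% of the DMSO level; inconclusive = fewer than 70 events counted for a yeast strain; inactive = the rest.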

For the compound `O=C(N/N=C/c1ccc(F)cc1)c1ccc(Br)cc1`, the GFP response vs DMSO was 99.6% (inactive) in test [1], 98.6% in test [1] (setting [6]), 98% in test [1] (setting [7]) and 96.8% (inactive) in test [3]. Moreover, the GFP response relative to DMSO is 111% (inactive) in test [2], 109% in test [2] (setting [8]) and 109% in test [2] (setting [9]). In addition, the GFP response, % of DMSO in test [4] is 99.6% (inactive); in test [5], 102% (inactive); in test [5] (setting [6]), 101%; in test [5] (setting [7]), 87%.
Turning to `c1cc2c(cc1C1CCCCC1)c1c3n2CCCNC3CCC1` (stereo not drawn), the GFP response vs DMSO in test [1] is 101% (inactive); in test [1] (setting [6]), 99%; in test [1] (setting [7]), 100%; in test [3], 111% (inactive). Moreover, the figures for the GFP response relative to DMSO in test [2], in test [2] (setting [8]) and in test [2] (setting [9]) were 101% (inactive), 102% and 102%, respectively. Besides, the GFP response, % of DMSO in test [4] was 105% (inactive); in test [5], 100% (inactive); in test [5] (setting [6]) it was 96.5%; in test [5] (setting [7]), 98.7%.
Take `Cc1cc(O)c(C(=O)/C=C/c2ccc(C(C)C)cc2)c(=O)o1`: the GFP response vs DMSO in test [1] is 95.4% (inactive); in test [1] (setting [6]), 93.9%; in test [1] (setting [7]), 96.6%; in test [3], 96.2% (inactive). In addition, the values for the GFP response relative to DMSO in test [2], in test [2] (setting [8]) and in test [2] (setting [9]) were 104% (inactive), 104% and 106%, respectively. Besides, the GFP response, % of DMSO is 100% (inactive) in test [4], 98.3% (inactive) in test [5], 99.1% in test [5] (setting [6]) and 97.3% in test [5] (setting [7]).
`Cc1cccc(N2C(=O)C(Cl)=C(Nc3c(C)n(C)n(-c4ccccc4)c3=O)C2=O)c1C`: the GFP response vs DMSO in test [1] is 102% (inactive); in test [1] (setting [6]), 102%; in test [1] (setting [7]), 103%; in test [3], 104% (inactive). The figures for the GFP response relative to DMSO in test [2], in test [2] (setting [8]) and in test [2] (setting [9]) were 103% (inactive), 104% and 104%, respectively. The GFP response, % of DMSO in test [4] is 103% (inactive); in test [5], 99.3% (inactive); in test [5] (setting [6]) it was 100%; in test [5] (setting [7]), 98%.
For the compound `Cc1ccc(S(=O)(=O)c2ncccc2[N+](=O)[O-])cc1`, the GFP response vs DMSO in test [1] is 92.2% (inactive); in test [1] (setting [6]), 93.2%; in test [1] (setting [7]), 89.1%; in test [3] it was 105% (inactive). The GFP response relative to DMSO in test [2] was 129% (inactive); in test [2] (setting [8]) it was 123%; in test [2] (setting [9]), 131%. For the same compound, the GFP response, % of DMSO in test [4] was 109% (inactive); in test [5] it was 94.4% (inactive); in test [5] (setting [6]) it was 97.4%; in test [5] (setting [7]), 91.9%.
For the compound `N/C(=N\OC(=O)c1cc(Br)ccc1Cl)c1ccccn1`, the GFP response vs DMSO is 101% (inactive) in test [1], 98.7% in test [1] (setting [6]), 97.7% in test [1] (setting [7]) and 110% (inactive) in test [3]. Moreover, the results for the GFP response relative to DMSO in test [2], in test [2] (setting [8]) and in test [2] (setting [9]) were 133% (inactive), 125% and 135%, respectively. Also, the GFP response, % of DMSO is 93.2% (inactive) in test [4], 112% (inactive) in test [5], 105% in test [5] (setting [6]) and 114% in test [5] (setting [7]).
`Cc1ccc(S(=O)(=O)c2ncccc2N)cc1`: the GFP response vs DMSO in test [1] was 99.4% (inactive); in test [1] (setting [6]), 99.4%; in test [1] (setting [7]), 99%; in test [3], 100% (inactive). Besides, the GFP response relative to DMSO in test [2] was 101% (inactive); in test [2] (setting [8]) it was 101%; in test [2] (setting [9]) it was 98.3%. In addition, the GFP response, % of DMSO in test [4] was 102% (inactive); in test [5], 101% (inactive); in test [5] (setting [6]), 101%; in test [5] (setting [7]), 99.7%.
As to `Cc1ccc(S(=O)(=O)N2CC3CCC2C3)cc1` (stereo not drawn), the GFP response vs DMSO in test [1] was 101% (inactive); in test [1] (setting [6]), 100%; in test [1] (setting [7]), 104%; in test [3] it was 97.8% (inactive). The GFP response relative to DMSO in test [2] was 97.4% (inactive); in test [2] (setting [8]) it was 97.2%; in test [2] (setting [9]), 99.3%. Moreover, the GFP response, % of DMSO in test [4] was 97.4% (inactive); in test [5] it was 112% (inactive); in test [5] (setting [6]), 110%; in test [5] (setting [7]), 114%.
As for `Cc1ccc(S(=O)(=O)N(CC(=O)Nc2cccnc2)c2ccccc2C)cc1`, the GFP response vs DMSO is 104% (inactive) in test [1], 100% in test [1] (setting [6]), 105% in test [1] (setting [7]) and 105% (inactive) in test [3]. For the same compound, the figures for the GFP response relative to DMSO in test [2], in test [2] (setting [8]) and in test [2] (setting [9]) were 97% (inactive), 95.9% and 97.3%, respectively. In addition, the GFP response, % of DMSO in test [4] is 98.6% (inactive); in test [5], 94.4% (inactive); in test [5] (setting [6]), 92%; in test [5] (setting [7]) it was 94.4%.
In the case of `Cc1ccc(C(=O)c2c3ccccc3[n+]([O-])n2CCC(=O)O)cc1`, the GFP response vs DMSO is 66.2% (inactive) in test [1], 70.6% in test [1] (setting [6]), 63.3% in test [1] (setting [7]) and 104% (inactive) in test [3]. The results for the GFP response relative to DMSO in test [2], in test [2] (setting [8]) and in test [2] (setting [9]) were 102% (inactive), 101% and 105%, respectively. For the same compound, the GFP response, % of DMSO in test [4] is 105% (inactive); in test [5], 99.3% (inactive); in test [5] (setting [6]) it was 96.4%; in test [5] (setting [7]), 99.1%.
As for `CC(C)COC(=O)NCC12C=CC(O1)C1C(=O)N(c3ccc(Cl)cc3)C(=O)C12` (stereo not drawn), the GFP response vs DMSO in test [1] was 99.6% (inactive); in test [1] (setting [6]), 99.5%; in test [1] (setting [7]) it was 98.4%; in test [3], 106% (inactive). Also, the GFP response relative to DMSO in test [2] is 98.9% (inactive); in test [2] (setting [8]), 101%; in test [2] (setting [9]) it was 99.5%. The GFP response, % of DMSO was 107% (inactive) in test [4], 101% (inactive) in test [5], 101% in test [5] (setting [6]) and 102% in test [5] (setting [7]).
For the compound `COc1cc(/C=C2\C(=O)ON=C2c2ccccc2)cc(Br)c1O`, the GFP response vs DMSO is 92.7% (inactive) in test [1], 95.6% in test [1] (setting [6]), 88.3% in test [1] (setting [7]) and 99.3% (inactive) in test [3]. Besides, the GFP response relative to DMSO was 114% (inactive) in test [2], 113% in test [2] (setting [8]) and 115% in test [2] (setting [9]). The GFP response, % of DMSO in test [4] is 92.7% (inactive); in test [5] it was 94.4% (inactive); in test [5] (setting [6]) it was 95.8%; in test [5] (setting [7]), 89.3%.
Turning to `COc1ccccc1N=Nc1ccc(O)c2ncccc12`, the GFP response vs DMSO in test [1] is 104% (inactive); in test [1] (setting [6]) it was 101%; in test [1] (setting [7]) it was 101%; in test [3], 132% (inactive). Further, the GFP response relative to DMSO in test [2] is 235% (active); in test [2] (setting [8]), 203%; in test [2] (setting [9]) it was 223%. The GFP response, % of DMSO was 115% (inactive) in test [4], 158% (active) in test [5], 126% in test [5] (setting [6]) and 161% in test [5] (setting [7]).
